Bioassay records deposited in PubChem by several laboratories.
Sampled rows, rich in hits. Any-hit rate of the full collection: about 2.9%.
ZTA DNA inh = counter-screen for EBNA-1 inhibitors: inhibitors of Epstein-Barr virus ZTA. P03206. ZTA-DNA binding, fluorescence polarization. inhibition, % at 11 µM. actives 0.15% (n = 320,000). AID 2234; in the data active means inhibition above about 33%
Target sequence (P03206 whole entry, looked up): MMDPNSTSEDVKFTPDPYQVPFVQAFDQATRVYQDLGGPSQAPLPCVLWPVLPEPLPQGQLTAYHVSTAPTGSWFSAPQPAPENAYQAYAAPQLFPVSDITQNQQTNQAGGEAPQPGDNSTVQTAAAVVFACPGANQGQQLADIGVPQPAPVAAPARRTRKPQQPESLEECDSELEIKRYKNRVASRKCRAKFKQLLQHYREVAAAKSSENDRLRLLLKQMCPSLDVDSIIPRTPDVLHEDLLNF
PfGluPho inh = PfG6PD enzyme inhibitors, primary screen, biochemical, fluorescence intensity, uHTS. inhibition, % at 20 µM. actives 0.78% (n = 350,000). AID 504690, 2011. PfGluPho enzyme, NADPH resazurin-diaphorase fluorescence. glucose-6-phosphate dehydrogenase-6-phosphogluconolactonase (Plasmodium falciparum 3D7);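 active means inhibition reaching at least a set limit at 20 µM in the primary screen, cut at about 59% in these data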
PfM18AAP inh-1 = PfM18AAP inhibitors, malaria aminopeptidase, primary screen, biochemical, QFRET, recombinant enzyme; M18 aspartyl aminopeptidase (Plasmodium falciparum 3D7); inhibition, % at 7.35 µM; AID 1822, 2009; H-Glu-NHMec fluorogenic cleavage; actives 1.2% (n = 290,000);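 active means inhibition above the campaign mean inhibition over all tested compounds plus 3 SD, cut at about 28% in these data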
EBNA-1 inhibitor = EBNA-1 DNA-binding inhibitors, primary screen, biochemical, fluorescence polarization; inhibition, % at 14.8 µM; actives 0.34% (n = 300,000); AID 1950, 2009; in the data active means inhibition above about 28%
UBC13 inh = UBC13 polyubiquitin chain formation inhibitors, primary screen, biochemical, TR-FRET, uHTS; actives 0.47% (n = 330,000); Ubiquitin-conjugating enzyme E2 N (Homo sapiens), P61088; inhibition, % at 20 µM; in the data active means inhibition above about 45%, passing the limit was not always enough
Apaf-1 inh = inhibitors of human Apaf-1 apoptosome, primary screen, biochemical, DEVD-Rh110 fluorescence, uHTS; Apoptotic protease-activating factor 1 (Homo sapiens), O14727; reconstituted apoptosome caspase-3 activity; inhibition, % at 20 µM; actives 0.71% (n = 330,000); AID 489030, 2010; active means inhibition of at least 40% at 20 µM
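Material: reconstituted apoptosome with Apaf-1, cytochrome c, caspase-9, procaspase-3, dATP / Buffer or medium: pH 7.5 Hepes buffer with CHAPS, BSA, DTT / Also added: cytochrome c with DEVD-Rh110 / Schedule: compound with Apaf-1, dATP, procaspase-3 30 min, then 50 min reaction, room temperature / Technique: rhodamine 110 fluorescence at Ex 480/Em 540 nm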
PfM18AAP inh-2 = PfM18AAP inhibitors, malaria aminopeptidase, confirmation, biochemical, QFRET, recombinant enzyme, triplicate; shares compounds with PfM18AAP inh-1; H-Glu-NHMec fluorogenic cleavage; inhibition, % at 7.35 µM; actives 28% (n = 2,400);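 active means mean inhibition over replicate wells above the hit cutoff set for the earlier primary screen, cut at about 29% in these data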
CTSL1 counter = cathepsin L1 inhibitors, retest, confirmation, counter-screen for PFM18AAP inhibitor project, biochemical, QFRET, triplicate; shares compounds with PfM18AAP inh-1; purified cathepsin L1, Z-Leu-Arg-MCA fluorescence; inhibition, % at 5.96 µM; 2,400 tested, under 10 active;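 active means average inhibition across replicates above the hit cutoff set in the earlier primary screen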
ZTA inh confirm = EBV Zta binding to ZRE DNA, inhibitors, confirmation, biochemical, fluorescence polarization, triplicate | inhibition, % at 11.1 µM | shares compounds with ZTA DNA inh | actives 30% (n = 320);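 active means mean inhibition across triplicate runs above the hit threshold derived for the original primary screen, cut at about 33% in these data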
EBNA1 counter = EBNA-1 DNA-binding inhibition, counter-screen for ZTA inhibitor project, biochemical, fluorescence polarization; 320 tested, under 10 active; AID 2362, 2010; shares compounds with ZTA DNA inh; inhibition, % at 14.8 µM; call rule not given here
Casp3 counter = CASP3 inhibitor validation, counterassay for project on UBE2N polyubiquitination blockers, biochemical, one dose; shares compounds with UBC13 inh; Recombinant caspase-3, Caspase-Glo 3/7 luminescence, 60 min; inhibition, % at 20 µM; actives 4% (n = 1,400);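 active means mean inhibition across replicates above about 26%, limit read from the data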
Target sequence (P42574 whole entry, looked up): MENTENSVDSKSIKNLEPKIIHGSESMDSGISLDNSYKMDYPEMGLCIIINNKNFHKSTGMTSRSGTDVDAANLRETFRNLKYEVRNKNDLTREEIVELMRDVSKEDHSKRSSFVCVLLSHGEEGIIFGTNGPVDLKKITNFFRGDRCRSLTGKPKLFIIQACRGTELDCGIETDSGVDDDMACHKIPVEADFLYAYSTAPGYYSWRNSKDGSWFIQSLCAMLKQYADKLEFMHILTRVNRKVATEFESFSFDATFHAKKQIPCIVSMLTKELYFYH
UBC13 confirm = UBC13 polyubiquitination inhibitors, single-point retest, confirmation, biochemical, TR-FRET, single concentration; actives 68% (n = 1,400); inhibition, % at 10 µM; shares compounds with UBC13 inh; AID 488859, 2010; in the data active means inhibition above about 45%
Apaf-1 inh conf2 = Apaf-1 inhibitors, single-dose retest, confirmation, biochemical, fluorescence, DEVD-Rh110, 20 µM; shares compounds with Apaf-1 inh; reconstituted apoptosome, caspase-3 DEVD-Rh110 fluorescence; inhibition, % at 20 µM; actives 25% (n = 1,800); AID 504614, 2011;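 active means mean inhibition of at least 40% at 20 µM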
Rh110 quench = Rh110 fluorescence interference by putative Apaf-1 inhibitors, confirmation, artefact control for Apaf-1 inhibitor project, biochemical, 20 µM. quenched caspase reaction. activation (fluorescence interference), % at 20 µM. AID 504615, 2011. shares compounds with Apaf-1 inh. 1,800 tested, under 10 active;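 active means signal rise of 40% or more at 20 µM, treated as a fluorescence artifact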
Of the large screens only hits and unclear results are named; the others gave an inactive call (follow-up assays come after a bar, where shown).

N#C/C(=C\c1ccc(N2CCOCC2)o1)c1ccccc1	none
CN(CC(=O)NCc1cccnc1)S(=O)(=O)c1ccc(F)cc1	none
O=S(=O)(NCc1ccccc1F)NCc1ccccc1F	none
Cc1nnc(N/N=C/c2cccc(OCc3ccc(Cl)c(Cl)c3)c2)n1N	PfM18AAP inh-1 49, Apaf-1 inh 77 | PfM18AAP inh-2 inactive | CTSL1 counter inactive | Apaf-1 inh conf2 inactive | Rh110 quench inactive
Cc1cc2ncn(/N=C/c3cccnc3)c2cc1C	none
COCCN=c1scc(-c2ccco2)n1/N=C/c1ccc(O)c(O)c1O	PfM18AAP inh-1 36, UBC13 inh 46 | PfM18AAP inh-2 inactive | CTSL1 counter inactive | Casp3 counter inactive | UBC13 confirm inactive
CCCCCCSc1cc(-c2nc3cc(C)ccn3c2NCCCC)ccc1OC	none (no result: PfM18AAP inh-1)
C[C@@H]1O[C@@H](Oc2c(-c3cc(O)c(O)c(O)c3)oc3cc(O)cc(O)c3c2=O)[C@H](O)[C@H](O)[C@H]1O	PfM18AAP inh-1 46, UBC13 inh 50 | PfM18AAP inh-2 inactive | CTSL1 counter inactive | Casp3 counter inactive | UBC13 confirm inactive
CCN1C(=O)c2cccc3c(S(=O)(=O)Nc4ccccc4)ccc1c23	none
CC1(C)OC(C)(C)/C(=C/Nc2ccc(O)cc2)C1=O	PfM18AAP inh-1 43, Apaf-1 inh 48 | PfM18AAP inh-2 inactive | CTSL1 counter inactive | Apaf-1 inh conf2 inactive | Rh110 quench inactive
O=C(NN1C(=O)CSC1=S)C(=O)NN1C(=O)CSC1=S	PfM18AAP inh-1 41, UBC13 inh 47 | PfM18AAP inh-2 52 | CTSL1 counter inactive | Casp3 counter inactive | UBC13 confirm inactive
Cc1cc(SCC(=O)N/N=C/c2ccc(O)c(O)c2O)c(C)cc1Br	PfM18AAP inh-1 53, Apaf-1 inh 49 | PfM18AAP inh-2 inactive | CTSL1 counter inactive | Apaf-1 inh conf2 inactive | Rh110 quench inactive
COCCCN1C(=O)c2ccc(C(=O)OCC(=O)N(CCC#N)c3cc(C)cc(C)c3)cc2C1=O	none (no result: PfM18AAP inh-1)
O=C(O)c1ccc2c(c1)C(=O)/C(=C\c1ccco1)C2=O	ZTA DNA inh 62, PfM18AAP inh-1 42 | PfM18AAP inh-2 40 | CTSL1 counter inactive | ZTA inh confirm 63 | EBNA1 counter inactive
